# Source: ChEMBL document CHEMBL3120143, “Use of 2'-spirocyclic ethers in HCV nucleoside design” (J Med Chem, 2014)
# Activity calls are given as the source filed them. No cut-off for these calls is given here.
# What was measured:
# [1] = Cytotoxicity against human Lunet cells expressing ET subgenomic replicon after 4 days by Celltitre-Glo assay; type: cell-based
# Summary of the method: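 ET-Lunet replicon cells, 3000 cells/well, incubated 4 days with serially diluted compound; proliferation/viability by CellTiter-Glo luminescence; CC50 = concentration giving 50% inhibition, curve-fitted.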
# Hepatitis C virus [2] = assay: Antiviral activity against HCV genotype 1b infected in human ET-Lunet cells assessed as inhibition of HCV RNA replication after 4 days by firefly luciferase reporter gene assay; type: functional, organism-based, Hepacivirus hominis; conditions: 96 h
# Summary of the method: (§1)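 ET-Lunet cells carrying genotype 1b replicon seeded at 3000 cells/well, exposed 4 days to serially diluted compound; HCV RNA replication read as firefly luciferase luminescence (Bright-Glo). EC50 taken as concentration giving 50% inhibition, from curve fitting.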
# [3] = Inhibition of HCV genotype 1b wild type recombinant NS5B RNA dependent RNA polymerase using IRES RNA as substrate after 30 mins by radioactive assay in presence of [alpha32p]UTP; set-up: species or system Hepatitis C virus subtype 1b
# Summary of the method: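 Recombinant genotype 1b NS5B (wild-type or S282T), 40 ng/μL, with 20 ng/μL genotype 1b (−) IRES RNA template. Mix holds 5 μM each of the four natural ribonucleotides plus [α-³²P]UTP, RNase inhibitor 1 unit/μL, 5 mM MgCl₂ and 2 mM DTT in 50 mM Hepes pH 7.5. Incubated at 27 °C for 30 min, then stopped with EDTA/NaCl/citrate. Radioactive RNA product quantified and IC50 fitted.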
# [4] = target: RNA-directed RNA polymerase (Hepacivirus hominis, UniProt O39930, S282T); assay: Inhibition of HCV genotype 1b recombinant NS5B RNA dependent RNA polymerase S282T mutant using IRES RNA as substrate after 30 mins by radioactive assay in presence of [alpha32p]UTP; set-up: species or system Hepatitis C virus subtype 1b
# Hepatitis C virus [5] = assay: Antiviral activity against HCV genotype 1b infected in human ET-Lunet cells assessed as inhibition of HCV RNA replication up to 100 uM after 4 days by firefly luciferase reporter gene assay; type: functional, organism-based; conditions: Hepacivirus hominis; summary of the method: as §1
# Sequence of RNA-directed RNA polymerase (O39930 entry or part of it S282T): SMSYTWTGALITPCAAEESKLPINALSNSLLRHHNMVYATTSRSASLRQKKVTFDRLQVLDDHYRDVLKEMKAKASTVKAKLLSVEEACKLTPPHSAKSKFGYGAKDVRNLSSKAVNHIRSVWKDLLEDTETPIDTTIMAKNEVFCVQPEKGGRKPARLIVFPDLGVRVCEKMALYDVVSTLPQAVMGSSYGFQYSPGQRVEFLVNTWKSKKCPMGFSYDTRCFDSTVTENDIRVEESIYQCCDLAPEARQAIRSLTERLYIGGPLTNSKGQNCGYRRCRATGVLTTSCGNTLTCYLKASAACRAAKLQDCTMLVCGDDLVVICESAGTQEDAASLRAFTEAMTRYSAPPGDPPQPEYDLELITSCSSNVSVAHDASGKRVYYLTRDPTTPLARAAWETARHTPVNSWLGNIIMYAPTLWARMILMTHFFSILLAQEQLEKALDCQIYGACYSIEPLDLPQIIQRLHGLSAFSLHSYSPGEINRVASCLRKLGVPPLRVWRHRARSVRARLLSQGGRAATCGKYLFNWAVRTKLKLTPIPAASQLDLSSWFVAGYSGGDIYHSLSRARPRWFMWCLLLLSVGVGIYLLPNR
SMILES,CC50 at 96 h [1] [µM],EC50 (Hepatitis C virus [2]) [µM],IC50 [3] [µM],IC50 [4] [µM],inhibition (Hepatitis C virus [5])
COC(=O)[C@H](C)NP(=O)(OC[C@H]1O[C@@H](n2ccc(=O)[nH]c2=O)[C@@]2(CCCO2)[C@@H]1O)Oc1ccccc1 (mixture of isomers),> 100,28.3,–,–,–
COc1nc(N)nc2c1ncn2[C@@H]1O[C@H](COP(=O)(O)OP(=O)(O)OP(=O)(O)O)[C@@H](O)[C@@]1(C)F,–,–,4.2,5.31,–
COc1nc(N)nc2c1ncn2[C@@H]1O[C@H](CO[P@@](=O)(N[C@@H](C)C(=O)OCc2ccccc2)Oc2ccccc2)[C@@H](O)[C@]12CCO2,> 20,8.65,–,–,–
C[C@@]1(F)[C@H](O)[C@@H](CO)O[C@H]1n1ccc(N)nc1=O,–,–,8.41,56.7,–
COC(=O)[C@H](C)NP(=O)(OC[C@H]1O[C@@H](n2ccc(=O)[nH]c2=O)[C@@]2(CCO2)[C@@H]1O)Oc1ccccc1 (mixture of isomers),> 100,16.7,–,–,–
O=c1ccn([C@@H]2O[C@H](CO)[C@@H](O)[C@@]23CCO3)c(=O)[nH]1,> 100,> 100,–,–,–
COC(=O)[C@H](C)NP(=O)(OC[C@H]1O[C@@H](n2cnc3c(OC)nc(N)nc32)[C@@]2(CCO2)[C@@H]1O)Oc1ccccc1 (mixture of isomers),> 20,7.16,–,–,–
Nc1ccn([C@@H]2O[C@H](CO)[C@@H](O)[C@]23CCCO3)c(=O)n1,> 100,> 100,–,–,–
O=c1ccn([C@@H]2O[C@H](COP(=O)(O)OP(=O)(O)OP(=O)(O)O)[C@@H](O)[C@@]23CCCO3)c(=O)[nH]1,–,–,> 100,–,–
CC(C)OC(=O)[C@H](C)NP(=O)(OC[C@H]1O[C@@H](n2ccc(N)nc2=O)[C@@]2(CCO2)[C@@H]1O)Oc1ccccc1 (stereo partly drawn),> 100,16.7,–,–,–
CCCCOC(=O)[C@H](C)N[P@@](=O)(OC[C@H]1O[C@@H](n2cnc3c(OC)nc(N)nc32)[C@@]2(CCO2)[C@@H]1O)Oc1ccccc1,> 20,3.1,–,–,–
O=c1ccn([C@@H]2O[C@H](CO)[C@@H](O)[C@@]23CCCO3)c(=O)[nH]1,> 100,14.9,–,–,–
COC(=O)[C@H](C)NP(=O)(OC[C@H]1O[C@@H](n2ccc(=O)[nH]c2=O)[C@]2(CCCO2)[C@@H]1O)Oc1ccccc1 (mixture of isomers),> 100,20.6,–,–,–
COc1nc(N)nc2c1ncn2[C@@H]1O[C@H](COP(=O)(N[C@@H](C)C(=O)OCC(C)(C)C)Oc2cccc3ccccc23)[C@@H](O)[C@]12CCO2 (mixture of isomers),> 20,0.31,–,–,–
COc1nc(N)nc2c1ncn2[C@@H]1O[C@H](CO[P@](=O)(N[C@@H](C)C(=O)OC2CCCC2)Oc2ccccc2)[C@@H](O)[C@]12CCO2,> 20,0.67,–,–,–
Nc1nc2c(ncn2[C@@H]2O[C@H](CO)[C@@H](O)[C@]23CCO3)c(=O)[nH]1,–,–,–,–,inactive
CCOC(=O)[C@H](C)N[P@](=O)(OC[C@H]1O[C@@H](n2cnc3c(OC)nc(N)nc32)[C@@]2(CCO2)[C@@H]1O)Oc1ccccc1,> 20,0.86,–,–,–
CCCCOC(=O)[C@H](C)N[P@](=O)(OC[C@H]1O[C@@H](n2cnc3c(OC)nc(N)nc32)[C@@]2(CCO2)[C@@H]1O)Oc1ccccc1,> 20,0.27,–,–,–
COC(=O)[C@H](C)NP(=O)(OC[C@H]1O[C@@H](n2ccc(=O)[nH]c2=O)[C@]2(CCO2)[C@@H]1O)Oc1ccccc1 (mixture of isomers),> 100,28.5,–,–,–
Nc1ccn([C@@H]2O[C@H](COP(=O)(O)OP(=O)(O)OP(=O)(O)O)[C@@H](O)[C@@]23CCO3)c(=O)n1,–,–,> 100,–,–

SMILES,CC50 at 96 h [1] [µM],EC50 (Hepatitis C virus [2]) [µM],IC50 [3] [µM],IC50 [4] [µM],inhibition (Hepatitis C virus [5])
Nc1nc2c(ncn2[C@@H]2O[C@H](COP(=O)(O)OP(=O)(O)OP(=O)(O)O)[C@@H](O)[C@]23CCO3)c(=O)[nH]1,–,–,9.5,10.4,–
COc1nc(N)nc2c1ncn2[C@@H]1O[C@H](CO[P@@](=O)(N[C@@H](C)C(=O)OC2CCCC2)Oc2ccccc2)[C@@H](O)[C@]12CCO2,> 20,0.45,–,–,–
COc1nc(N)nc2c1ncn2[C@@H]1O[C@H](CO[P@](=O)(N[C@@H](C)C(=O)OCC(C)(C)C)Oc2ccccc2)[C@@H](O)[C@]12CCO2,> 20,9.31,–,–,–
COc1nc(N)nc2c1ncn2[C@@H]1O[C@H](CO[P@@](=O)(N[C@@H](C)C(=O)OCC(C)C)Oc2ccccc2)[C@@H](O)[C@]12CCO2,> 20,0.57,–,–,–
Nc1ccn([C@@H]2O[C@H](COP(=O)(O)OP(=O)(O)OP(=O)(O)O)[C@@H](O)[C@@]23CCCO3)c(=O)n1,–,–,> 100,–,–
COc1nc(N)nc2c1ncn2[C@@H]1O[C@H](CO[P@@](=O)(N[C@@H](C)C(=O)OC(C)C)Oc2ccccc2)[C@@H](O)[C@]12CCO2,> 20,0.0045,–,–,–
Nc1ccn([C@@H]2O[C@H](COP(=O)(O)OP(=O)(O)OP(=O)(O)O)[C@@H](O)[C@]23CCO3)c(=O)n1,–,–,8.48,> 100,–
O=c1ccn([C@@H]2O[C@H](COP(=O)(O)OP(=O)(O)OP(=O)(O)O)[C@@H](O)[C@]23CCO3)c(=O)[nH]1,–,–,39.4,> 100,–
COc1nc(N)nc2c1ncn2[C@@H]1O[C@H](CO[P@@](=O)(N[C@@H](C)C(=O)OCC(C)(C)C)Oc2ccccc2)[C@@H](O)[C@]12CCO2,> 20,1.02,–,–,–
Nc1ccn([C@@H]2O[C@H](CO)[C@@H](O)[C@]23CCO3)c(=O)n1,> 100,56.6,–,–,–
O=c1ccn([C@@H]2O[C@H](CO)[C@@H](O)[C@]23CCO3)c(=O)[nH]1,> 100,> 100,–,–,–
COc1nc(N)nc2c1ncn2[C@@H]1O[C@H](CO)[C@@H](O)[C@]12CCO2,–,–,–,–,inactive
O=c1ccn([C@@H]2O[C@H](CO)[C@@H](O)[C@]23CCCO3)c(=O)[nH]1,> 100,> 100,–,–,–
Nc1ccn([C@@H]2O[C@H](COP(=O)(O)OP(=O)(O)OP(=O)(O)O)[C@@H](O)[C@]23CCCO3)c(=O)n1,–,–,45.3,> 100,–
Nc1ccn([C@@H]2O[C@H](CO)[C@@H](O)[C@@]23CCCO3)c(=O)n1,> 100,> 100,–,–,–
COc1nc(N)nc2c1ncn2[C@@H]1O[C@H](CO[P@](=O)(N[C@@H](C)C(=O)OCC(C)C)Oc2ccccc2)[C@@H](O)[C@]12CCO2,> 20,4.42,–,–,–
COc1nc(N)nc2c1ncn2[C@@H]1O[C@H](CO[P@](=O)(N[C@@H](C)C(=O)OC(C)C)Oc2ccccc2)[C@@H](O)[C@]12CCO2,> 20,4.52,–,–,–
Nc1ccn([C@@H]2O[C@H](CO)[C@@H](O)[C@@]23CCO3)c(=O)n1,> 100,> 100,–,–,–
COc1nc(N)nc2c1ncn2[C@@H]1O[C@H](CO[P@](=O)(N[C@@H](C)C(=O)OCc2ccccc2)Oc2ccccc2)[C@@H](O)[C@]12CCO2,> 20,11.7,–,–,–
